Experimental data as given in ChEMBL document CHEMBL3627626, “6-Substituted Pyrrolo[2,3-d]pyrimidine Thienoyl Regioisomers as Targeted Antifolates for Folate Receptor α and the Proton-Coupled Folate Transporter in Human Tumors” (J Med Chem, 2015).
Calls of active or inactive are those of the source. The calls are words filed in the database; no cut-off is given here.

What was measured:
[1] = biological target: Folate receptor beta (Homo sapiens) (UniProt P14207); test: Displacement of [3H]-folic acid from human FRbeta expressed in Chinese hamster D4 cells after 15 mins relative to folic acid; format: cell-based
Outline: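 Competitive binding to surface folate receptor on RT16 (FRα) or D4 (FRβ) CHO cells. Cells were acid-washed (pH 3.5) to strip bound folate, then incubated in HEPES-buffered saline pH 7.4 with 50 nM [3H]folic acid plus unlabeled ligand (0–1000 nM) for 15 min at 0 °C. Bound label was normalised to protein. Affinity is the inverse molar ratio for 50% displacement, with folic acid set to 1. Mean of 4–10 experiments ±SE.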

[2] = system: SK-OV-3; test: Antitumor activity against human SKOV3 cells expressing RFC/PCFT/FRalpha xenografted in folate-deficient diet fed NCR SCID mouse assessed as log10 of gross cell killing at 16 mg/kg, iv administered every 4 days on day 3, 7, 11 measured twice per week; format: functional
Outline: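 Ten-week-old female NCR SCID mice, fed a folate-deficient or standard folate-replete diet, were implanted subcutaneously and bilaterally with SKOV3 tumour fragments. Randomised at 5 mice/group. Dosed intravenously, 0.2 mL per injection, in 5% ethanol/1% Tween-80/0.5% NaHCO3 in water at pH 6.5, on days 3, 7 and 11. Tumours measured twice weekly and mice weighed daily. T/C taken on day 21; growth delay and log cell kill also reported.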

[3] = biological target: T1, Trifunctional purine biosynthetic protein adenosine-3 (Homo sapiens, UniProt P22102); test: Inhibition of human recombinant His-tagged GARFTase assessed as formation of 5,8-dideazafolate from 10-formyl-5,80-dideazafolic acid measured every 15 secs over 20 mins by spectrophotometric analysis
T1 sequence (P22102 whole entry): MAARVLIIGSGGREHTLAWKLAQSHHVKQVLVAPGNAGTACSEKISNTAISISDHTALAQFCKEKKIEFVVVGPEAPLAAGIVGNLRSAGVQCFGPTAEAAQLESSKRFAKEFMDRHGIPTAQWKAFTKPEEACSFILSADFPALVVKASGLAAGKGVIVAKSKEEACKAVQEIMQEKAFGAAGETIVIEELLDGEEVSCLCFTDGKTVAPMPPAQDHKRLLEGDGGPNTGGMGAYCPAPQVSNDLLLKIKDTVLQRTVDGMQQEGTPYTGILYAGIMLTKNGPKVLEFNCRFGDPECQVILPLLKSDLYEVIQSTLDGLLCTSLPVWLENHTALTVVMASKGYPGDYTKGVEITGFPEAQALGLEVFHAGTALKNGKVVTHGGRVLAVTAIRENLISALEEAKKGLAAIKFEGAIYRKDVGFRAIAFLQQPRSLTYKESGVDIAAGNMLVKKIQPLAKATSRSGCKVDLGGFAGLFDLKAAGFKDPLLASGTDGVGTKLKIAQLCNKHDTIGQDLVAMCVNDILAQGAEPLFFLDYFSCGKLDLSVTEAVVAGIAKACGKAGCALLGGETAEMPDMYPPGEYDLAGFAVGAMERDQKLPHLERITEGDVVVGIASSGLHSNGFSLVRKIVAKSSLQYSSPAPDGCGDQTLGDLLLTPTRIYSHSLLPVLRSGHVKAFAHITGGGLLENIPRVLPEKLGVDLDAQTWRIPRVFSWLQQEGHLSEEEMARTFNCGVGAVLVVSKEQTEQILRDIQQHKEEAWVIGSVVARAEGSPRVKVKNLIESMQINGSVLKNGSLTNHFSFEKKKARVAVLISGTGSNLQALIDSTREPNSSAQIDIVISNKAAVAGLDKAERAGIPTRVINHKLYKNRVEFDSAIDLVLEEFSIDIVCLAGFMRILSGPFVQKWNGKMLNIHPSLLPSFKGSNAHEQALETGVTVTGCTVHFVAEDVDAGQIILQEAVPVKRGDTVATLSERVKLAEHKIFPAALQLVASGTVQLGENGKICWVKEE

[4] = biological target: T2, Proton-coupled folate transporter (Homo sapiens) (UniProt Q96NT5); test: Binding affinity to human PCFT expressed in Chinese hamster R2/PCFT4 cells assessed as intracellular drug transport rate at 37 degC at pH 5.5 measured over 2 mins by Lineweaver-Burk plot analysis; format: cell-based
T2 sequence (whole entry): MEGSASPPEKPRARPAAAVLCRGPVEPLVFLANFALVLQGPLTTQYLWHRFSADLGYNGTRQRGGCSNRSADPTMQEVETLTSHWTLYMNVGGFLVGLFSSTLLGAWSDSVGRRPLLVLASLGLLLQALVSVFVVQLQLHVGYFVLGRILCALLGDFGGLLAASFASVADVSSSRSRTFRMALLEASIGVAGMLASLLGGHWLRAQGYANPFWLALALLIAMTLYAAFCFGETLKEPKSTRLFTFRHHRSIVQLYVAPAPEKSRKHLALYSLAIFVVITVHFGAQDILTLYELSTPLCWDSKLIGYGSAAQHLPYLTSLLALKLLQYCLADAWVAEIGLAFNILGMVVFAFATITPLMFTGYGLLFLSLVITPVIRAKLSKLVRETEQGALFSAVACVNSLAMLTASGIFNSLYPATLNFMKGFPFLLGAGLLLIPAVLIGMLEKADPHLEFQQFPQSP
Outline: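 R2/PCFT4 CHO cells were grown as monolayers, transferred to spinner flasks, and used as suspensions (5–10 × 10⁷ cells). Uptake was quenched with ice-cold DPBS and cells were NaOH-solubilized. Results are pmol/mg protein; Kt and Vmax come from Lineweaver–Burke plots.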

[5] = system: IGROV-1; test: Antiproliferative activity against human IGROV1 cells after 96 hrs by CellTiter-Blue assay; format: functional, cell-based; details: IGROV-1, 96 h
Outline: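 IGROV1 and SKOV3 cells plated at ~2500–5000 cells/well in folate-free RPMI 1640 with 10% dialyzed FBS, antibiotics and 2 nM LCV, over a range of drug concentrations, ±200 nM folic acid in parallel. Incubated up to 96 h. Viability read by Cell Titer Blue fluorescence (ex 560/em 590 nm).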

[6] = biological target: T3, Trifunctional purine biosynthetic protein adenosine-3 (Homo sapiens) (UniProt P22102); test: Inhibition of GARFTase in human KB cells expressing FRalpha/PCFT/RFC assessed as cell growth inhibition after 96 hrs by CellTiter-Blue assay in presence of AICA; format: cell-based
T3 sequence (whole entry): T1 sequence (P22102 whole entry)

[7] = system: PC43-10; test: Selectivity ratio of IC50 for human RFC expressed in Chinese hamster PC43-10 cells assessed as cell growth inhibition to IC50 for human PCFT expressed in Chinese hamster R2/PCFT4 cells assessed as cell growth inhibition; format: cell-based
[8] = system: D4; test: Selectivity ratio of IC50 for human RFC expressed in Chinese hamster PC43-10 cells assessed as cell growth inhibition to IC50 for human FRbeta expressed in Chinese hamster D4 cells assessed as cell growth inhibition; format: cell-based
[9] = biological target: T3, Trifunctional purine biosynthetic protein adenosine-3 (Homo sapiens); test: Inhibition of GARFTase in human KB cells expressing FRalpha/PCFT/RFC assessed as cell growth inhibition after 96 hrs by CellTiter-Blue assay in presence of adenosine; format: cell-based

Sequence of Folate receptor beta (Homo sapiens) (P14207 17-230 limits assumed): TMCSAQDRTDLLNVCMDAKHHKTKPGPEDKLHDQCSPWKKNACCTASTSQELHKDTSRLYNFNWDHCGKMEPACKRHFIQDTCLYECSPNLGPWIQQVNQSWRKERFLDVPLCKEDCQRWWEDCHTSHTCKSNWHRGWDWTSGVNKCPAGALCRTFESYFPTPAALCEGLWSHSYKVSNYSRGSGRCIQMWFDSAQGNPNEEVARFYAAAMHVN

Nc1nc2[nH]c(CCCc3cc(C(=O)N[C@@H](CCC(=O)O)C(=O)O)cs3)cc2c(=O)[nH]1
Activity [1]: 35% | LCK [2]: 1.9 | Ki [3]: 9.1 nM | K [4]: 0.22 µM | IC50 [5]: 0.77 nM | inhibition [6]: inactive | Ratio IC50 [7]: 29 | Ratio IC50 [8]: 1890 | inhibition [9]: inactive
